Activity calls are given as the source filed them. The calls are words filed in the database; no cut-off is given here.
Assays:
[1] = Inhibition of JMJD2E by ESI-MS binding assay
Method in brief: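 Nondenaturing ESI-MS binding: His-tagged JMJD2E desalted into 15 mM ammonium acetate pH 7.5. Protein (15 μM) mixed with 1 equiv Fe(II) and 1 equiv inhibitor, incubated 30 min at 37 °C, then analysed on a Q-TOF by nanospray. Read-out: ratio of JMJD2E–inhibitor complex to free JMJD2E.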

[2] = Binding to JMJD2E by nondenaturing ESI-MS, ratio of JMJD2E-inhibitor complex to free JMJD2E
[3] = Inhibition of JMJD2E by FDH coupled assay
Method in brief: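 Formaldehyde dehydrogenase-coupled demethylation assay with initial rates from NADH production. IC50 determined from these rates; detection limit about 1 μM IC50.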

[4] = Inhibition of JMJD2E by MALDI-TOF assay
Homo sapiens = organism: Homo sapiens; assay: Inhibition of human […] by CODD biochemical assay
[5] = biological target: T1, Lysine-specific demethylase 4A (Homo sapiens, UniProt O75164); assay: Inhibition of JMJD2A by MALDI-TOF assay
T1 sequence (O75164 whole entry): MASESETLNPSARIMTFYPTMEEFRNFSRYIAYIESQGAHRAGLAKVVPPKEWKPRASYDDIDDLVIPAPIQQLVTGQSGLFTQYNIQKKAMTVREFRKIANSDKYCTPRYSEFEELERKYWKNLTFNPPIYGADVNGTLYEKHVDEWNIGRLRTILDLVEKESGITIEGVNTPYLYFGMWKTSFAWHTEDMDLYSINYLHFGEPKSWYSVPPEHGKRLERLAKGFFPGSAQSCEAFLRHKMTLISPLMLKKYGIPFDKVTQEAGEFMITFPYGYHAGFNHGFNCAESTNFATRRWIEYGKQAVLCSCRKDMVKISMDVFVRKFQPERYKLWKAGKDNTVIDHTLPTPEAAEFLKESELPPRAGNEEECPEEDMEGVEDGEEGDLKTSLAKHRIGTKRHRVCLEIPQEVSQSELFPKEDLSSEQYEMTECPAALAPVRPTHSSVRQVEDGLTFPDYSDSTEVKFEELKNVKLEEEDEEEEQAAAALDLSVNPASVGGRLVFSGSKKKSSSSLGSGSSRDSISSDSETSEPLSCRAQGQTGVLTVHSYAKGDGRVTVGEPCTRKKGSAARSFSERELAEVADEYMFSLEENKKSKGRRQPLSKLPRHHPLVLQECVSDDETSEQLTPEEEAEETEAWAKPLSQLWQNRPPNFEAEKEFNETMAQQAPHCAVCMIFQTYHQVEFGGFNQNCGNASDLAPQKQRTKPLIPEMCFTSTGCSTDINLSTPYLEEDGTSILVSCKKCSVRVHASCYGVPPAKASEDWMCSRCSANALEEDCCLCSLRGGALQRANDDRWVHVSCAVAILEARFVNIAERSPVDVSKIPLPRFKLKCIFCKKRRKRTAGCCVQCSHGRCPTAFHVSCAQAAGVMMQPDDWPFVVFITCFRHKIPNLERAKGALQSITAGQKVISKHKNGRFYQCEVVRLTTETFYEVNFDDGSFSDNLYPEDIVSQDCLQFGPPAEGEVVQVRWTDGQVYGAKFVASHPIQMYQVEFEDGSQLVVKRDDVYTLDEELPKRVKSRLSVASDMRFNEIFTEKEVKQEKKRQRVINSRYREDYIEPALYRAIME
Method in brief: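 Reaction started with 2OG (10 μM) and ARKme3STGGK peptide (10 μM), then 30 min at 37 °C. Quenched with methanol. MALDI-TOF methylation-state intensities gave % demethylation; IC50 from concentration variation.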

Structure (SMILES)	Activity [1]	Ratio [2]	IC50 [3] [µM]	IC50 [4] [µM]	Activity (Homo sapiens)	IC50 [5] [µM]
O=C(Cc1ccc(Cl)cc1)Oc1ccc(C[C@@H](NC(=O)C(=O)O)C(=O)O)cc1	Active	–	–	–	–	–
O=C(O)C(=O)N[C@H](Cc1ccc(OC(=O)c2cc3ccccc3s2)cc1)C(=O)O	Active	–	–	–	–	–
CCC(C(=O)Oc1ccc(C[C@@H](NC(=O)C(=O)O)C(=O)O)cc1)c1ccccc1 (some centres not stated)	Active	–	–	–	–	–
O=C(O)C(=O)N[C@H](Cc1ccc(OCCCN2C(=O)c3ccccc3C2=O)cc1)C(=O)O	Active	0.9	326	–	–	–
Cc1noc(C)c1S(=O)(=O)Oc1ccc(C[C@@H](NC(=O)C(=O)O)C(=O)O)cc1	Active	1	82.9	–	–	–
O=C(O)C(=O)N[C@H](Cc1ccc(OS(=O)(=O)c2ccc(Br)cc2)cc1)C(=O)O	Active	–	5.4	21	inactive	12
O=C(O)C(=O)N[C@H](Cc1ccc(OS(=O)(=O)c2ccccc2)cc1)C(=O)O	Active	5.7	14.7	–	–	–
O=C(Cc1ccccc1)Oc1ccc(C[C@@H](NC(=O)C(=O)O)C(=O)O)cc1	Active	–	–	–	–	–
O=C(O)C(=O)N[C@H](Cc1ccc(OC(=O)N2CCOCC2)cc1)C(=O)O	Active	–	–	–	–	–
O=C(O)C(=O)N[C@H](Cc1ccc(OS(=O)(=O)c2ccc(F)cc2)cc1)C(=O)O	Active	–	11.7	38	inactive	20
O=C(O)C(=O)N[C@H](Cc1ccc(OCC(=O)c2ccc(N3CCCC3)cc2)cc1)C(=O)O	Active	2	14.8	59	–	13
O=C(O)C(=O)N[C@H](Cc1ccc(OC(=O)c2cnn(-c3ccc(Cl)cc3)c2C(F)(F)F)cc1)C(=O)O	Active	–	–	–	–	–

Continued, values first:

Activity [1]	Ratio [2]	IC50 [3] [µM]	IC50 [4] [µM]	Activity (Homo sapiens)	IC50 [5] [µM]	Structure (SMILES)
Active	1.7	37.1	76	–	–	O=C(O)C(=O)N[C@H](Cc1ccc(OCc2ccccc2)cc1)C(=O)O
Active	–	8.6	61	inactive	13	CC(C)(C)c1ccc(S(=O)(=O)Oc2ccc(C[C@@H](NC(=O)C(=O)O)C(=O)O)cc2)cc1
Active	0.9	185	–	–	–	CC(C)(C)C(=O)COc1ccc(C[C@@H](NC(=O)C(=O)O)C(=O)O)cc1
Active	–	–	–	–	–	CC(C)CC(=O)Oc1ccc(C[C@@H](NC(=O)C(=O)O)C(=O)O)cc1
Active	3.5	20.1	–	–	–	O=C(O)C(=O)N[C@H](Cc1ccc(OC(=O)c2ccco2)cc1)C(=O)O
Active	3.6	16.6	25	–	10	O=C(O)C(=O)N[C@H](Cc1ccc(OCc2ccccc2F)cc1)C(=O)O
Active	–	–	–	–	–	O=C(O)C(=O)N[C@H](Cc1ccc(OC(=O)C2CCCCC2)cc1)C(=O)O
Active	–	–	–	–	–	O=C(O)C(=O)N[C@H](Cc1ccc(OC(=O)c2cccs2)cc1)C(=O)O
Active	3.1	14.7	–	–	–	O=C(O)C(=O)N[C@H](Cc1ccc(OCc2ccccc2[N+](=O)[O-])cc1)C(=O)O
Active	–	–	–	–	–	Cc1noc(C)c1C(=O)Oc1ccc(C[C@@H](NC(=O)C(=O)O)C(=O)O)cc1
